Among the data in ChEMBL document CHEMBL1122480, “Synthesis and pharmacological studies of 4,4-disubstituted piperidines: a new class of compounds with potent analgesic properties” (J Med Chem, 1983) are ED50 and IC50 values, retold here.

Some results are limits rather than exact numbers.

Assay [1] has as its system Mus musculus. Kind of assay: Analgesic activity in tail flick test, oral administration. The class given is functional. A digest of the protocol: (§1)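 Mouse tail-flick test against a noxious heat stimulus (D'Amour–Smith method), with drug given by the stated route. […] Where no exact ED50 was obtained, the percentage of animals showing analgesia is reported.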
For orientation: Thermal pain tests record how soon the animal reacts.

Assay [2] concerns Mus musculus. Kind of assay: Analgesic activity using PQW test, oral administration. The class given is functional. A digest of the protocol:
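Oral drug in mice, followed by phenylbenzoquinone-induced writhing. Analgesia is scored as fewer abdominal contractions in a group of five animals than in a control group. ED50 is the dose that reduces contractions by 50%, estimated graphically by the Litchfield method. Otherwise the percentage of animals showing analgesia is given.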

Assay [3] concerns Mus musculus. The experiment in a line: Analgesic activity in tail flick test, subcutaneous administration. The class given is functional. A digest of the protocol:
as §1

In assay [4] the target is T1, Serotonin (5-HT) receptor (Homo sapiens) (UniProt P30939+P41595+Q13639+P28222+P46098+P08908+P28221+P28223+P28335+P28566+P34969+P50406+P47898+A5X5Y0+O95264+Q70Z44+Q8WXA8). The experiment in a line: Serotonin antagonism in guinea pig 6 hr after oral administration. Conditions: Cavia porcellus; target entry is the homologue from another species. The assay is classed as functional, organism-based. A digest of the protocol: (§2)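 Guinea pigs were protected against a lethal serotonin dose, per the cited Roemer and Weidmann method. Test substance was given subcutaneously or orally, as named in each line. Protection was assessed at the stated interval after dosing (0.5, 6 or 24 h). ED50 (mg/kg) was estimated graphically by the Litchfield method.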

For assay [5], the target named is T1, Serotonin (5-HT) receptor (Homo sapiens). Kind of assay: Serotonin antagonism in guinea pig 6 h after subcutaneous administration. The class given is functional, organism-based. Conditions: Cavia porcellus; target entry is the homologue from another species. A digest of the protocol:
as §2

Assay [6] has the same target. The experiment in a line: Serotonin antagonism in guinea pig 0.5 hr after subcutaneous administration. The assay is classed as functional, organism-based. Conditions: Cavia porcellus; target entry is the homologue from another species. A digest of the protocol:
as §2

For assay [7] the target is unchanged. The experiment in a line: Serotonin antagonism in guinea pig 24 hr after subcutaneous administration. The class given is functional, organism-based. Conditions: Cavia porcellus; target entry is the homologue from another species. A digest of the protocol:
as §2

The target is the same in assay [8]. The experiment in a line: Serotonin antagonism in guinea pig 0.5 hr after oral administration. The assay is classed as functional, organism-based. Conditions: Cavia porcellus; target entry is the homologue from another species. A digest of the protocol: as §2
The target is the same in assay [9]. Kind of assay: Serotonin antagonism in guinea pig 24 hr after oral administration. The assay is classed as functional, organism-based. Conditions: Cavia porcellus; target entry is the homologue from another species. A digest of the protocol: as §2
For assay [10], the target named is T2, Opioid receptor (Rattus norvegicus, UniProt P33533+P34975+P33535). The experiment in a line: Inhibition of [3H]naloxone binding to rat brain membrane with 100 mM NaCl.
Assay [11] addresses T2, Opioid receptor. Kind of assay: Inhibition of [3H]-Naloxone binding to rat brain membrane without NaCl.
The subject of assay [12] is Mus musculus. The experiment in a line: 5 HTP (5-hydroxytryptophan) antagonism in mouse 0.5 hr after subcutaneous administration (0.003-0.1 dose range). The assay is classed as functional. Conditions: sc. A digest of the protocol: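 Mice received drug sc over the stated dose range, then DL-5-hydroxytryptophan to induce head twitches. ED50 is the dose that cut the mean number of head twitches by 50% versus a saline-treated control group (N = 5-10). It was estimated graphically by the Litchfield method.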

Setting [13] is: Mus musculus, Tail, po, read-out: ED50.
Setting [14] is: Mus musculus, po, read-out: ED50.
Setting [15] is: Mus musculus, Tail, sc, read-out: ED50.

The ED50 is the dose that gives a 50% effect, or the effect in half of the subjects. For the compound `CCCN(C(=O)C(C)C1(O)CCN(CCc2ccccc2Cl)CC1)C1CCCCC1` (stereo unspecified), the figures for the ED50 in [1] (setting [13]), in assay [2] (setting [14]) and in assay [3] (setting [15]) were 56 mg/kg, less than 32 mg/kg and more than 10 mg/kg, respectively.
Take `COc1ccccc1NC(=O)C(C)(C)C1(O)CCN(CCc2ccccc2Cl)CC1.Cl`: the results for the ED50 in assay [2] (setting [14]) and in [3] (setting [15]) were less than 56 mg/kg and more than 32 mg/kg, respectively.
In the case of `CC(C(=O)NC1CCCCC1)C1(O)CCN(CCc2ccccc2Cl)CC1.O=C(O)/C=C\C(=O)O` (stereo unspecified), the ED50 in assay [1] (setting [13]) is less than 56 mg/kg; in assay [2] (setting [14]), more than 56 mg/kg; in assay [3] (setting [15]), more than 3.2 mg/kg.
Regarding `CC(C(=O)N(C)C1CCCCC1)C1(O)CCN(CCc2ccccc2Cl)CC1` (stereo in doubt; 15), the ED50 in [4] turned out to be 9 µg/kg; in [5], 7 µg/kg; in assay [6], 0.015 mg/kg; in assay [7] it was 0.028 mg/kg; in assay [8], 0.01 mg/kg; in assay [9], 0.045 mg/kg.
For `C=CCN1CCC(O)(C(C)C(=O)N(C)C2CCCCC2)CC1.O=C(O)/C=C/C(=O)O` (stereo unspecified), the results for the ED50 in [2] (setting [14]) and in [3] (setting [15]) were 1 mg/kg and 32 mg/kg, respectively.
Regarding `CC(C(=O)N(C)C1CCCCC1)C1(O)CCN(C)CC1.Cl` (stereo unspecified), the ED50 in assay [1] (setting [13]) is more than 100 mg/kg; in assay [2] (setting [14]), more than 56 mg/kg; in assay [3] (setting [15]) it was more than 56 mg/kg.
Consider `Br.CCCCCCCN1CCC(O)(C(C)C(=O)N(C)C2CCCCC2)CC1` (stereo unspecified), for which the ED50 is more than 100 mg/kg in assay [1] (setting [13]), more than 56 mg/kg in assay [2] (setting [14]) and more than 56 mg/kg in assay [3] (setting [15]).
Take `CN(C(=O)C1(C2(O)CCN(CCc3ccccc3Cl)CC2)CCCC1)C1CCCCC1.O=C(O)/C=C/C(=O)O`: the ED50 in assay [1] (setting [13]) is 100 mg/kg; in [2] (setting [14]), more than 56 mg/kg; in assay [3] (setting [15]) it was more than 56 mg/kg.
For `CC(C(=O)N(C)C1CCCCC1)C1(O)CCN(CCc2ccccc2)CC1.Cl` (stereo unspecified), the ED50 in [1] (setting [13]) is more than 56 mg/kg; in assay [2] (setting [14]), 18 mg/kg; in assay [3] (setting [15]) it was 18 mg/kg.
For orientation: IC50 means the concentration needed to halve the response being measured. High values mean lower potency, low ones higher potency. For the compound `CCOc1ccccc1N(CC)C(=O)C(C)C1(O)CCN(CCc2ccccc2Cl)CC1` (stereo unspecified), the IC50 in assay [10] was found to be 1.8 nM; in assay [11], 0.55 nM. Moreover, the ED50 in [1] (setting [13]) amounted to 10 mg/kg; in [2] (setting [14]), 1.8 mg/kg; in [3] (setting [15]), 0.26 mg/kg.
With `CC(C(=O)N(C)C1CCCCC1)C1(O)CCN(CCc2ccccc2Cl)CC1` (stereo unspecified) [PIPRAMADOL], the ED50 stood at 100 mg/kg in assay [1] (setting [13]), 10 mg/kg in assay [2] (setting [14]) and 3.8 mg/kg in assay [3] (setting [15]).
On to `CCCN(C(=O)C(C)C1(O)CCN(CCc2ccccc2Cl)CC1)c1ccccc1OC.O=C(O)/C=C/C(=O)O` (stereo unspecified), for which the IC50 in assay [10] came to 0.66 nM; in assay [11], 0.51 nM. For the same compound, the ED50 in assay [1] (setting [13]) is 5.4 mg/kg; in assay [2] (setting [14]), 1.8 mg/kg; in assay [12], 0.015 mg/kg; in assay [3] (setting [15]), 0.11 mg/kg.
Take `CCCN(C(=O)C(C)C1(OC(=O)CC)CCN(CCc2ccccc2Cl)CC1)c1ccccc1OC.O=C(O)/C=C\C(=O)O` (stereo unspecified): the ED50 stood at 100 mg/kg in [1] (setting [13]), 1 mg/kg in assay [2] (setting [14]) and 32 mg/kg in [3] (setting [15]).
For `CCC(=O)OC1(C(C)C(=O)N(C)C2CCCCC2)CCN(CCc2ccccc2Cl)CC1` (stereo unspecified), the ED50 is less than 56 mg/kg in [2] (setting [14]) and less than 3.2 mg/kg in [3] (setting [15]).
As for `CN1CCC(=C2c3ccccc3C=Cc3ccccc32)CC1` [CYPROHEPTADINE], in [12], the median effective dose (ED50) amounted to 0.015 mg/kg.
Take `CN(C(=O)CC1(O)CCN(CCc2ccccc2Cl)CC1)C1CCCCC1.Cl`: the ED50 in [1] (setting [13]) was less than 56 mg/kg; in [2] (setting [14]), more than 18 mg/kg; in assay [3] (setting [15]), more than 3.2 mg/kg.
For the compound `CC(C(=O)N(C)C1CCCCC1)C1CCN(CCc2ccccc2Cl)CC1.Cl` (stereo unspecified), the 50% effective dose (ED50) in [1] (setting [13]) is 37 mg/kg; in assay [2] (setting [14]), less than 18 mg/kg; in [3] (setting [15]) it was 2.9 mg/kg.
On to `COc1ccccc1NC(=O)C(C)C1(O)CCN(CCc2ccccc2Cl)CC1.O=C(O)/C=C/C(=O)O` (stereo unspecified), for which the ED50 in [2] (setting [14]) was 5.6 mg/kg; in assay [3] (setting [15]) it was more than 18 mg/kg.
`CC(C(=O)N(C)C1CCCCC1)C1(O)CCN(CCc2ccccc2Cl)CC1.O=C(O)/C=C\C(=O)O` (single isomer, unassigned; (-)): the figures for the ED50 in assay [1], in assay [2] and in [3] were 100 mg/kg, 20 mg/kg and 42 mg/kg, respectively.
For the compound `CC(C(=O)N(C)c1cccc(O)c1)C1(O)CCN(CCc2ccccc2Cl)CC1.O=C(O)/C=C/C(=O)O` (stereo unspecified), the results for the ED50 in assay [2] (setting [14]) and in [3] (setting [15]) were more than 18 mg/kg and more than 56 mg/kg, respectively.
